According to publication PMC6861656 (Angewandte Chemie (International ed. in English), 2019):

How the values were obtained:
[1] = tested on: MCF-7 cells; assay: FKBP ligand competition in [3H]-2DG uptake assay in MCF-7 cells; format: cell-based, human; conditions: 20 μM with 100nM of RgA
Procedure, shortened: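 MCF-7 cells were exposed to test compound at 100 nM together with 20 μM FK506, 20 μM rapamycin, or their combinations, with each agent also given alone. [3H]-2DG uptake was then measured to test whether excess FKBP-binding ligands antagonise inhibition of glucose uptake.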

[2] = biological target: T1, DLD-1 GLUT1 knock out (for GLUT3) (Homo sapiens, UniProt P11169); assay: [3H]-2DG uptake in DLD-1 GLUT1 knock out cells; format: cell-based; conditions: DLD-1 GLUT1 knock out vs wild type
T1 sequence (P11169 1-496): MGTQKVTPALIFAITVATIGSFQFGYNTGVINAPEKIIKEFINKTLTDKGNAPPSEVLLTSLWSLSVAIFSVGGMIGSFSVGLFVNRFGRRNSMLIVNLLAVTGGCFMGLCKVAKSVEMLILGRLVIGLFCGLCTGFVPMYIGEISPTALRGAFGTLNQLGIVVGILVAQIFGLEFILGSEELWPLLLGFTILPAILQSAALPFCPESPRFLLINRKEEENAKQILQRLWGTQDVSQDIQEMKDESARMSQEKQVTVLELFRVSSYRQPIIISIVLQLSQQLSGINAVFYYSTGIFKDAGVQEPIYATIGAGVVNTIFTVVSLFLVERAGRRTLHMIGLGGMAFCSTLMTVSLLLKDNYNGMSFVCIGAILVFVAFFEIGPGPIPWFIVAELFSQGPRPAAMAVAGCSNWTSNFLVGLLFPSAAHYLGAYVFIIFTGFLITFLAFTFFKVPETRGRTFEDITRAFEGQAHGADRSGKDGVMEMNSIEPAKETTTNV
Procedure, shortened: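 Isogenic DLD-1 lines were run in parallel: wild type (GLUT1) and GLUT1 knockout (GLUT3). Each was treated with test compound, BAY-876 (GLUT1-specific reference) or cytochalasin B (non-specific GLUT inhibitor), then [3H]-2DG uptake was assessed.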

[3] = biological target: T2, GLUT1 (Homo sapiens, UniProt P11166); assay: rapafucin 3D microarray screen with GLUT1-containing cell lysate; format: binding; conditions: hit when SBR greater than 3; GLUT1-containing HEK293T lysate
T2 sequence (P11166 1-492): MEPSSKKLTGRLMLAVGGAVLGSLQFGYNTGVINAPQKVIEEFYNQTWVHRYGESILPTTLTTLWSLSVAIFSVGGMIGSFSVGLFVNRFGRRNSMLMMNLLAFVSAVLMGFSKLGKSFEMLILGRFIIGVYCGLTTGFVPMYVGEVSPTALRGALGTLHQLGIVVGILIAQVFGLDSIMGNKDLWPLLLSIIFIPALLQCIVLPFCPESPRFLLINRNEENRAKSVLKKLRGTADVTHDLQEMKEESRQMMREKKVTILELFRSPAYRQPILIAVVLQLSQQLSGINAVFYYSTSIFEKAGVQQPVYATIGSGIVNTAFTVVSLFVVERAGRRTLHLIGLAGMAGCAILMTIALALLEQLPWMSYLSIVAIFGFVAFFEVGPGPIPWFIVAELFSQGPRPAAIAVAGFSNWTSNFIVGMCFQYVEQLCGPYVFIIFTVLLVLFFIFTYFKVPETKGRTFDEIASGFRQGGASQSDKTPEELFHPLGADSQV
Procedure, shortened: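 HEK293T cells stably overexpressing GLUT1 gave a detergent-solubilised lysate. This was incubated on rapafucin arrays printed on a diazirine 3D copolymer surface (PEGMA:DMAEMA 8:2; ATRP initiator:propionyl bromide 1:100). Unbound protein was washed off, and bound GLUT1 was detected with anti-GLUT1 antibody plus Cy5 secondary on a microarray scanner. BAY-876 served as positive control.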

Row | SMILES | effect on the inhibitory activity of RgA in the [3H]-2DG uptake assay [1] | inhibitory activity on [3H]-2DG uptake in GLUT1 knock out cells [2] | signal-to-background ratio (SBR), positive hit on 3D rapafucin microarray [3]
1 | CO[C@H]1C[C@@H]2CC[C@@H](C)[C@@](O)(O2)C(=O)C(=O)N2CCCC[C@H]2C(=O)O[C@H]([C@H](C)C[C@@H]2CC[C@@H](O)[C@H](OC)C2)CC(=O)[C@H](C)/C=C(\C)[C@@H](O)[C@@H](OC)C(=O)[C@H](C)C[C@H](C)/C=C/C=C/C=C/1C [rapamycin] | negligible effect |  | 
2 | Cc1c(NC(=O)c2cc(C(N)=O)nc3cc(F)ccc23)c(C(F)(F)F)nn1Cc1ccc(C#N)cc1 [BAY-876] |  | lost its inhibitory activity | identified
3 | C=CC[C@@H]1/C=C(\C)C[C@H](C)C[C@H](OC)[C@H]2O[C@@](O)(C(=O)C(=O)N3CCCC[C@H]3C(=O)O[C@H](/C(C)=C/[C@@H]3CC[C@@H](O)[C@H](OC)C3)[C@H](C)[C@@H](O)CC1=O)[C@H](C)C[C@@H]2OC [FK506] | negligible effect |  | 
4 | C=C1[C@@H](C)[C@H]2[C@H](Cc3ccccc3)NC(=O)[C@]23OC(=O)/C=C/[C@H](O)CCC[C@@H](C)C/C=C/[C@H]3[C@@H]1O [cytochalasin B] |  | maintained its inhibitory activity | 
